The source made the active and inactive calls.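 Rule for the calls, unless noted: active = visually confirmed hit in the image check and inhibition above 20%; inconclusive = visually confirmed hit but inhibition not above 20%; inactive = no visual hit in the image check.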
Legend:
[1] = inhibitors of TNFa-induced NFkB p65 translocation, primary screen, imaging, HUVEC, MLSMR starter and 10KST1 sets (AID 438;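 active = inhibition above 20% together with a positive visual image hit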;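 note: compound added about 3h40 before a 20 min TNFalpha stimulation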;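 for inhibition: signal is the nuclear over cytoplasmic p65 intensity ratio per well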); conditions: HUVEC TNFa-induced p65 nuclear translocation; cell count: measured here: nuclei count (cytotoxicity indicator), at 2.08 µM; inhibition: at 2 µM, stronger effect = higher value, 0% TNFa-plus-vehicle, 100% no-TNFa wells
[2] = reduction of polyQ htt aggregates in cells – imaging, exon1htt(103Q)mCFP cells, high-content imaging, primary screen (AID 483;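 active = visual image review flags a hit and inhibition of aggregation exceeds 20%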;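 note: compound exposure lasted 3 days before fixation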;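 for nuclei count: percent of the per-plate median nuclei count of sample wells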); conditions: exon1htt(103Q)mCFP cell line, aggregate imaging, at 2 µM; inhibition of aggregation: stronger effect = higher value; nuclei count: measured here: cell count, toxicity
[3] = endothelial E-selectin expression blockers – imaging, HUVEC, immunofluorescence, MLSMR starter and 10KST1 sets, primary screen (AID 487); conditions: HUVEC TNFalpha-induced E-selectin immunofluorescence imaging, at 2 µM; inhibition: stronger effect = higher value; nuclei count: measured here: cell number, toxicity;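 for inhibition: signal is fraction of cell area covered by stained E-selectin grains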;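 for nuclei count: 100% = median nuclei count of all wells on the same plate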
[4] = molecular target: Voltage-gated potassium channel subunit beta-2 (Rattus norvegicus) (UniProt P62483); experiment: inhibitors of rat Kvbeta2 reductase activity – biochemical, NADPH fluorescence, primary screen (AID 622;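 active = fluorescence slope higher than the sample average by over 3 SD, cut at about -0.22 in these data, passing the limit was not always enough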;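 note: slope of raw intensity against log time taken from 70 to 1610 s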); conditions: recombinant KvBeta, 4-cyanobenzaldehyde reduction, at 10 µM, stronger effect = higher value
Sequence of Voltage-gated potassium channel subunit beta-2 (Rattus norvegicus) (P62483 whole entry, looked up): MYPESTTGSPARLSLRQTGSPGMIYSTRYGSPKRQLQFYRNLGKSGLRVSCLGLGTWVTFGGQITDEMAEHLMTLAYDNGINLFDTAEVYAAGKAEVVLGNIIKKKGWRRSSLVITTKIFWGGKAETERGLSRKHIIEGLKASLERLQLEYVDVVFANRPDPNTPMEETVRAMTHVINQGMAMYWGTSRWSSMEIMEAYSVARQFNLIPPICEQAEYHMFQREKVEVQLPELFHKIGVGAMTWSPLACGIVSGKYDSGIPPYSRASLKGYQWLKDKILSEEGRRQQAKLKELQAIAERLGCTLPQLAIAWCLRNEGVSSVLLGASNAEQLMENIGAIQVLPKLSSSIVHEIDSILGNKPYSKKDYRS

[5] = molecular target: Voltage-gated potassium channel subunit beta-2 (Rattus norvegicus) (UniProt P62483); experiment: enhancers of rat Kvbeta2 NADPH turnover – biochemical, NADPH fluorescence, primary screen (AID 623;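 active = NADPH fluorescence slope more negative than the mean of all samples by about 3 SD, 99.7% confidence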;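 note: fluorescence intensity change per second fitted from 20 to 320 s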); conditions: Recombinant KvBeta, NADPH fluorescence decrease slope, 10 min; at 10 µM; stronger effect = lower value
[6] = molecular target: Muscarinic acetylcholine receptor M4 (Homo sapiens) (UniProt P08173); experiment: M4-linked GIRK flux change, two-sided – cell-based, HEK293 M4/GIRK, thallium flux, BTC-AM, M4 allosteric agonist project, primary screen (AID 625;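 active = fluorescence slope after compound addition differing from the mean of all tested samples at 99.7% confidence, mostly higher but some lower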;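 note: thallium influx through GIRK channels coupled to M4 in HEK293 cells with BTC-AM dye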); conditions: at 10 µM, actives lie on both sides
Sequence of Muscarinic acetylcholine receptor M4 (Homo sapiens) (P08173 whole entry, looked up): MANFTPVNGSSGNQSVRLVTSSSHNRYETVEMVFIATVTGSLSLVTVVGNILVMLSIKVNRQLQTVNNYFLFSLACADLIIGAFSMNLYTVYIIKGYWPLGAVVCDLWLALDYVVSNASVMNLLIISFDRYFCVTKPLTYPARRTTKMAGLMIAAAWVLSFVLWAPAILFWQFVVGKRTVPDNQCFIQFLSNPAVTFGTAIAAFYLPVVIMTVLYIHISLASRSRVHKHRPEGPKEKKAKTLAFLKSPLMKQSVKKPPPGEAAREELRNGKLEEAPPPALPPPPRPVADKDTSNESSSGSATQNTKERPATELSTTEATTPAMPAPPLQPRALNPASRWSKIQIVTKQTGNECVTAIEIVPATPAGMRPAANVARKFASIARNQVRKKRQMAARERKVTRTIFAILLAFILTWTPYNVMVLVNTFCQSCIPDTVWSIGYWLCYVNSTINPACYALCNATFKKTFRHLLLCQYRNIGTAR
Summary of the method: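 System: HEK293 cells with M4 receptor and GIRK channels | Incubation: Cells overnight at 37 °C, BTC-AM loading 1 h, reads 2 min total | Technique: Kinetic BTC-AM fluorescence sampled at 1 Hz, 10 s pre-addition baseline | Measure: Post-addition slope, 15–24 s, of baseline-normalized fluorescence | Control set: Carbachol positive, DMSO negative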

[7] = blockers of RIG-like receptor reporter activation – cell-based, Sendai virus stimulus, luciferase, 10K MLSCN set, TLR/RLR signaling modifier project, primary screen (AID 602276;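 active = inhibition at or above 50% at 10 µM; inactive = inhibition below 50%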;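 note: firefly luciferase from ISG56 promoter only with Renilla not read in this screen; 0% = Sendai virus plus DMSO and 100% = medium plus DMSO without virus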); conditions: HEK293 RL24 IRF3 luciferase reporter, at 10 µM, stronger effect = higher value
[8] = TLR3 IRF3 reporter activation blockers – cell-based, poly I:C stimulus, luciferase, 10K MLSCN set, primary screen (AID 602277;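 active = inhibition of the reporter signal at or above 50%; inactive = inhibition below 50%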); conditions: HEK293-TLR3 RL24 IRF3 luciferase reporter, at 10 µM, stronger effect = higher value

| SMILES | cell count [1] | inhibition [1] | inhibition of aggregation [2] | nuclei count [2] | inhibition [3] | nuclei count [3] | fluorescence slope [4] | NADPH fluorescence slope [5] | fluorescence slope [6] | inhibition [7] | inhibition [8] |
| --- | --- | --- | --- | --- | --- | --- | --- | --- | --- | --- | --- |
| Oc1ccc(-c2onc(C(F)(F)F)c2-c2cscn2)c(O)c1 | 363 | -0.5% (inactive) | -7% (inactive) | 92.7% | -85.6% (inactive) | 116% | -0.573 (inactive) | -5.1e-05 (inactive) | 0.00657 (inactive) | 14.9% (inactive) | -12.3% (inactive) |
| Nc1nc(-c2ccc(Cl)cc2)cc(C(F)(F)F)n1 | 439 | 2.1% (inactive) | 4.9% (inactive) | 103% | -16.4% (inactive) | 109% | -0.582 (inactive) | -1.9e-07 (inactive) | 0.00927 (inactive) | 1.69% (inactive) | -12.7% (inactive) |
| Cc1ccc(C)c(N2CCN(C(=O)C3CCN(S(=O)(=O)c4c(C)noc4C)CC3)CC2)c1 | 448 | -10.8% (inactive) | 30.5% (inactive) | 77% | -17.6% (inactive) | 99.8% | -0.474 (inactive) | -8.1e-06 (inactive) | 0.00554 (inactive) | 11.3% (inactive) | -1.19% (inactive) |
| Cc1ccc(NC(=O)Nc2ccc3c(c2)N(C)C(=O)CS3)nc1 | 562 | -6.9% (inactive) | -30.5% (inactive) | 123% | -45% (inactive) | 116% | -0.395 (inactive) | 6.1e-05 (inactive) | 0.00547 (inactive) | 7.37% (inactive) | 0.72% (inactive) |
| CCC(=O)N1CCc2cc(OC)c(OC)cc2C1COc1ccc(C(=O)OC)cc1 (stereo not drawn) | 767 | -20.4% (inactive) | -5.1% (inactive) | 128% | 36.5% (inactive) | 108% | -0.543 (inactive) | -2e-05 (inactive) | 0.00388 (inactive) | 23.8% (inactive) | 6.29% (inactive) |
| COc1cccc(-c2cc(C(=O)Nc3c(C)nn(Cc4ccccc4)c3C)no2)c1 | 438 | -12.2% (inactive) | -6.5% (inactive) | 105% | 41.8% (inactive) | 87% | -0.249 (inactive) | -2.3e-05 (inactive) | 0.00831 (inactive) | 0.514% (inactive) | -23.3% (inactive) |
| Cc1cc(NC(=O)CSc2ccc(Cl)cc2)no1 | 368 | 0.2% (inactive) | 12.7% (inactive) | 94.2% | -83.4% (inactive) | 102% | -0.548 (inactive) | -0.000128 (inactive) | 0.00359 (inactive) | -7.02% (inactive) | -14.7% (inactive) |
| Cc1nc(NC2=NCN(CCCN3CCOCC3)CN2)nc2c(C)cccc12 | 552 | 12.1% (inactive) | 0.1% (inactive) | 73.7% | 35.4% (inactive) | 97.1% | -0.571 (inactive) | -6.5e-05 (inactive) | 0.00567 (inactive) | 26.7% (inactive) | 31.4% (inactive) |
| C=CCN(CC=C)C(=O)CN1C(=O)c2ccccc2C1=O | 356 | 0.2% (inactive) | 27.5% (inactive) | 83.2% | -103% (inactive) | 117% | -0.572 (inactive) | -1.3e-05 (inactive) | 0.0065 (inactive) | 19.9% (inactive) | 22.1% (inactive) |
| Cc1ccc2c(COn3nnc4ccc(S(=O)(=O)N(C)C)cc43)cc(=O)oc2c1C | 702 | 5.3% (inactive) | 16.4% (inactive) | 96.2% | 30.2% (inactive) | 94.7% | -0.543 (inactive) | -6.4e-05 (inactive) | 0.00895 (inactive) | -1.62% (inactive) | 10.1% (inactive) |
| CN(CC(=O)N1CCN(C2CCCCC2)CC1)S(=O)(=O)c1cccc2nsnc12 | 367 | 0.8% (inactive) | -4.6% (inactive) | 102% | 36% (inactive) | 94.6% | -0.379 (inactive) | 8e-05 (inactive) | 0.00544 (inactive) | 13% (inactive) | 28.3% (inactive) |
| Cc1ccccc1NC(=O)N1C2CCCC1CC(NC(=O)C1CC1)C2 (stereo not drawn) | 747 | -16.7% (inactive) | -5.1% (inactive) | 107% | 64.2% (inactive) | 94.5% | -0.361 (inactive) | 8.6e-05 (inactive) | 0.00599 (inactive) | 16.2% (inactive) | 16.2% (inactive) |
| CC(C)(C)c1cc(C(=S)N2CCN(CCO)CC2)cc(C(C)(C)C)c1O | 667 | -1.4% (inactive) | 10.4% (inactive) | 105% | -150% (inactive) | 128% | -0.534 (inactive) | -4.4e-05 (inactive) | 0.00566 (inactive) | 24.4% (inactive) | 29.9% (inactive) |
| Cc1ccccc1-c1nc(CN2CCC(C(=O)NCCCN3CCOCC3)CC2)c(C)o1 | 598 | -5.3% (inactive) | -16.7% (inactive) | 89.8% | -67.2% (inactive) | 102% | -0.496 (inactive) | 6.2e-05 (inactive) | 0.00497 (inactive) | -3.78% (inactive) | 22.4% (inactive) |
| CC(=O)c1c(C)[nH]c(C(=O)NCc2cccs2)c1C | 471 | 2.9% (inactive) | 15.8% (inactive) | 116% | -76.6% (inactive) | 95.6% | -0.561 (inactive) | -4.9e-05 (inactive) | 0.00619 (inactive) | -3.69% (inactive) | -17.2% (inactive) |
| Cc1ccc(-c2cc(C(F)(F)F)n3ncc(C(=O)O)c3n2)cc1 | 412 | 3.1% (inactive) | -8.3% (inactive) | 109% | -26.7% (inactive) | 110% | -0.524 (inactive) | -3.4e-05 (inactive) | 0.00395 (inactive) | 19.6% (inactive) | 21.8% (inactive) |
| CC(c1nnc(SCC(=O)Nc2sccc2C#N)n1-c1ccc(Cl)cc1)N(C)C (stereo not drawn) | 539 | -20.1% (inactive) | 2% (inactive) | 101% | -28.9% (inactive) | 143% | -0.463 (inactive) | -2.7e-05 (inactive) | 0.00514 (inactive) | 17.6% (inactive) | 25.1% (inactive) |
| COc1cc(NC(=O)c2cc(OC)c(OC)c(OC)c2)c(OC)cc1NC(=O)CN1CCCCC1 | 700 | -11.1% (inactive) | 12.2% (inactive) | 115% | -14.6% (inactive) | 115% | -0.309 (inactive) | -3.3e-05 (inactive) | 0.00436 (inactive) | 3.03% (inactive) | -8.31% (inactive) |
| Cc1cc(C)nc(N2CCC(C(=O)NCc3cccc(C(F)(F)F)c3)CC2)n1 | 441 | 7.1% (inactive) | -55.6% (inactive) | 85.9% | 45.5% (inactive) | 85.1% | -0.227 (inactive) | -4.8e-06 (inactive) | 0.00567 (inactive) | 11.9% (inactive) | 14% (inactive) |
| CC1CC(=O)C2=C(C1)OC(N)=C(C#N)C2c1coc2ccccc2c1=O (stereo not drawn) | 282 | -10.1% (inactive) | 8.2% (inactive) | 79.3% | 24.1% (inactive) | 82.2% | -0.514 (inactive) | -4.1e-05 (inactive) | 0.00433 (inactive) | 19.2% (inactive) | 23.4% (inactive) |
| O=C(NC1CCCC1)c1ccc(S(=O)(=O)N2CCCC2)cc1 | 452 | -8% (inactive) | 1.5% (inactive) | 104% | -93.7% (inactive) | 120% | -0.344 (inactive) | -1.7e-05 (inactive) | 0.0102 (inactive) | -19.5% (inactive) | -26.9% (inactive) |
| O=C(Cn1c(=O)[nH]n(-c2ccccc2)c1=O)N1CCCc2ccccc21 | 328 | 0% (inactive) | -15.3% (inactive) | 117% | -87.1% (inactive) | 118% | -0.387 (inactive) | -5.1e-05 (inactive) | 0.00957 (inactive) | 14.4% (inactive) | 25.6% (inactive) |
| O=c1c2c3c(sc2nc2sc(C4CC4)nn12)CCCC3 | 428 | -8.3% (inactive) | 19.5% (inactive) | 80.2% | 34.4% (inactive) | 67.7% | -0.602 (inactive) | 3.7e-05 (inactive) | 0.00546 (inactive) | -18.7% (inactive) | -51.7% (inactive) |
| Cn1nc(-c2ccc(C(=O)N3CCN(c4ccccc4)CC3)cc2)c2ccccc2c1=O | 769 | -4% (inactive) | 10.9% (inactive) | 90.3% | -13.7% (inactive) | 110% | -0.552 (inactive) | -4.4e-05 (inactive) | 0.00744 (inactive) | -31.8% (inactive) | -26.4% (inactive) |
| CC(C)(C)N(Cc1cc2ccccc2[nH]c1=O)C(=O)C1CCCCC1 | 510 | -1.4% (inactive) | -4.5% (inactive) | 110% | 4% (inactive) | 95.6% | -0.455 (inactive) | -7.9e-05 (inactive) | 0.00597 (inactive) | -3.62% (inactive) | 9.15% (inactive) |
| CCOc1ccc(NC(=O)CN2CCN(CC(=O)Nc3ccc(F)c(F)c3)CC2)cc1 | 409 | 3.1% (inactive) | -0.9% (inactive) | 105% | -60.2% (inactive) | 99.8% | -0.435 (inactive) | 4.4e-05 (inactive) | 0.00651 (inactive) | 12.5% (inactive) | 23% (inactive) |
| Cc1cc(SCC(N)=O)nc(SCC(=O)c2ccccc2)n1 | 584 | -3.3% (inactive) | -8.2% (inactive) | 105% | 16.8% (inactive) | 91.6% | -0.585 (inactive) | -5.2e-05 (inactive) | 0.00307 (inactive) | 10.5% (inactive) | 21% (inactive) |
| CN(C)CC(=O)N1c2ccccc2CCc2ccc(NC(=O)c3ccc(N)cc3)cc21 | 555 | -15.6% (inactive) | 3.6% (inactive) | 95.1% | -115% (inactive) | 108% | -0.571 (inactive) | -5.5e-05 (inactive) | 0.00297 (inactive) | 11.3% (inactive) | 26.6% (inactive) |
